The source made the active and inactive calls. The rule behind the calls is not given here.
Key:
[1] = Antiproliferative activity in Chinese hamster R2 cells deficient in RFC, PCFT, and FRalpha assessed as reduction in cell growth after 96 hrs by Cell-Titer Blue assay; assay type: cell-based; settings: Cricetulus griseus, R2, 96 h
[2] = target: T1, Reduced folate transporter (Homo sapiens) (UniProt P41440); experiment: Inhibition of human RFC2 expressed in human HeLa R1-11 cells assessed as reduction in [3H]MTX uptake at pH 7.2 at 10 uM measured over 2 mins relative to control; assay type: cell-based
T1 sequence (whole entry): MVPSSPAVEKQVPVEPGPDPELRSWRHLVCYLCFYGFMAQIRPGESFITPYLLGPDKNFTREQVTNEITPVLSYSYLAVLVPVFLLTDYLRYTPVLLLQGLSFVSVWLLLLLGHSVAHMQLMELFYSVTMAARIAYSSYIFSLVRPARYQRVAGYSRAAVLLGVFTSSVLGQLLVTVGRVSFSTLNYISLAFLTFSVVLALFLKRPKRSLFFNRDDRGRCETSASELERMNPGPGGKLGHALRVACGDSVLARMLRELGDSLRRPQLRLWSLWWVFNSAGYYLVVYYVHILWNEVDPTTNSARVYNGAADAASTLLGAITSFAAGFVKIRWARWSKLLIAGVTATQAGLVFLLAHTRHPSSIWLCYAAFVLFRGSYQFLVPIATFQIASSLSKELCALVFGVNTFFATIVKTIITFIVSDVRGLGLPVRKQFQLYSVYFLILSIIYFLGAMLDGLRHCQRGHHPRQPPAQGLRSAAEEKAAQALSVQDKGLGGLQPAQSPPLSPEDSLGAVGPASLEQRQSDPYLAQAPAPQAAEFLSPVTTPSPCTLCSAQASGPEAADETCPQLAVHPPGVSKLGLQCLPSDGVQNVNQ

[3] = target: T2, Proton-coupled folate transporter (Homo sapiens) (UniProt Q96NT5); experiment: Inhibition of human PCFT expressed in Chinese hamster R2/PCFT4 cells assessed as reduction in [3H]MTX uptake at pH 5.5 at 1 to 10 uM measured over 2 mins; assay type: cell-based
T2 sequence (whole entry): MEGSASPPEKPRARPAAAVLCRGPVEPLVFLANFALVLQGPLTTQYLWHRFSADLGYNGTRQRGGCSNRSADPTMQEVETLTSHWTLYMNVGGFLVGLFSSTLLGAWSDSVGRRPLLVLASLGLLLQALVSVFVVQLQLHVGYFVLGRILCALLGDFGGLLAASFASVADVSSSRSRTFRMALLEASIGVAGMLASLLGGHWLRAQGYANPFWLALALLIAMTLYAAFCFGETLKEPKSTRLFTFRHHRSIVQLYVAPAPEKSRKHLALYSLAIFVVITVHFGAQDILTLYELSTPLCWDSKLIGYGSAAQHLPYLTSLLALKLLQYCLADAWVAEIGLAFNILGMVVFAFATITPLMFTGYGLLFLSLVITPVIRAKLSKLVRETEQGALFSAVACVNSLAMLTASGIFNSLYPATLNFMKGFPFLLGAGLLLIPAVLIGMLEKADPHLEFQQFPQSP

IGROV-1 [4] = experiment: Anticlonogenic activity against human IGROV1 cells incubated for 24 hrs followed by compound wash out and measured after 10 days by methylene blue staining-based assay; assay type: functional, cell-based
Method in brief: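 IGROV1 cells plated in folate-free RPMI 1640 (pH 7.2), 10% dialyzed FBS, 25 nM LCV. After 24 h adherence, exposed to drug (0–20 μM) for 24 h at pH 6.8 (25 mM PIPES/25 mM HEPES). Washed, then grown drug-free at pH 7.2 (100 mM HEPES) with 25 nM LCV for up to 10 days at 37 °C. Colonies stained with methylene blue and counted electronically. Values normalized to vehicle controls. Triplicate experiments.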

IGROV-1 [5] = experiment: Antiproliferative activity against FRalpha […] human IGROV1 KD10 cells after 96 hrs by Cell-Titer Blue assay; assay type: functional, cell-based; settings: IGROV-1, 96 h
IGROV-1 [6] = experiment: Antiproliferative activity against human IGROV1 cells harboring non targeted control shRNA sequence after 96 hrs by Cell-Titer Blue assay; assay type: functional, cell-based; settings: IGROV-1, 96 h
A2780 = experiment: Antiproliferative activity against human A2780 cells after 96 hrs by Cell-Titer Blue assay; assay type: functional, cell-based; settings: A2780, 96 h
IGROV-1 [7] = experiment: Antiproliferative activity against wild type human IGROV1 cells after 96 hrs by Cell-Titer Blue assay; assay type: functional, cell-based; settings: IGROV-1, 96 h
IGROV-1 [8] = experiment: Antitumor activity against human IGROV1 cells xenografted in NCR SCID mouse assessed as median tumor burden at 32 mg/kg, iv treated once daily for 4 days per week for 3 weeks starting from 3 days post implantation and measured at day 60 post last dose (reference value: 108 mg); assay type: functional
Method in brief: (§1)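 Female ICR SCID mice (10 weeks, ~20 g) kept on folate-deficient diet ad libitum for 14 d before bilateral subcutaneous IGROV1 implantation; a control cohort was fed standard folate-replete chow. 5 mice/group, nonselectively randomized. […] Tumors measured twice weekly, body weights daily. T/C from median tumor burdens.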

IGROV-1 [9] = experiment: Antitumor activity against human IGROV1 cells xenografted in NCR SCID mouse assessed as time for tumor growth delay at 95 mg/kg, iv treated once daily for 4 days per week for 4 weeks starting from 3 days post implantation; assay type: functional; settings: in the assay text read “32 mg/kg” for “95 mg/kg”
Method in brief: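 Female ICR SCID mice, 10 weeks old, kept on a folate-deficient diet for 14 days before bilateral subcutaneous IGROV1 implants; a control cohort was fed folate-replete chow. Randomized at 5 mice/group. […] Tumors measured twice weekly; body weights recorded daily.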

[10] = Toxicity in NCR SCID mouse xenografted with human IGROV1 cells at 32 mg/kg, iv treated once daily for 4 days per week for 3 weeks starting from 3 days post implantation; assay type: organism-based; settings: in vivo
Method in brief: (§2)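 Female ICR SCID mice on a folate-deficient diet for 14 days before bilateral subcutaneous IGROV1 implants. Randomized at 5 mice/group. […] Body weights recorded daily; tumors measured twice weekly.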

[11] = Toxicity in NCR SCID mouse xenografted with human IGROV1 cells assessed as weight loss median nadir at 32 mg/kg, iv treated once daily for 4 days per week for 3 weeks starting from 3 days post implantation and measured at day 14 post last dose relative to control; assay type: organism-based; settings: in vivo; method in brief: as §1
[12] = Toxicity in NCR SCID mouse xenografted with human IGROV1 cells assessed as weight loss median nadir at 32 mg/kg, iv treated once daily for 4 days per week for 3 weeks starting from 3 days post implantation and measured at day 18 post last dose relative to control; assay type: organism-based; settings: in vivo; method in brief: as §2
[13] = target: T1, Reduced folate transporter (Homo sapiens); experiment: Inhibition of human RFC2 expressed in human HeLa R1-11 cells assessed as reduction in [3H]MTX uptake at pH 7.2 at 1 uM measured over 2 mins relative to control; assay type: cell-based
[14] = Toxicity in NCR SCID mouse xenografted with human IGROV1 cells assessed as weight loss median nadir at 32 mg/kg, iv treated once daily for 4 days per week for 4 weeks starting from 3 days post implantation and measured after conclusion of therapy; assay type: organism-based; settings: in vivo

Nc1nc2[nH]c(CCCc3ccc(C(=O)N[C@@H](CCC(=O)O)C(=O)O)s3)cc2c(=O)[nH]1
IC50 [1]: 355 nM
inhibition [2]: inactive
inhibition [3]: Active
IC50 (IGROV-1 [4]): 270 nM
IC50 (IGROV-1 [5]): 74.6 nM
IC50 (IGROV-1 [6]): 10.1 nM
IC50 (A2780): 27.4 nM
IC50 (IGROV-1 [7]): 16.7 nM
Activity (IGROV-1 [8]): 108 mg
Time (IGROV-1 [9]): 35 days
Activity [10]: Non-Toxic
Activity [11]: 15.7%
Activity [12]: 12.1%
inhibition [13]: inactive
Activity [14]: Non-Toxic
